Test results reported in ChEMBL document CHEMBL4152188, “Design, synthesis and biological evaluation of C(4) substituted monobactams as antibacterial agents against multidrug-resistant Gram-negative bacteria” (Eur J Med Chem, 2018).
In brackets after ≈: the same amount, converted by molar mass.

How the values were obtained:
Escherichia coli [1] = test: Antibacterial activity against extended-spectrum beta-lactamase producing Escherichia coli isolate 212648 after 18 hrs by CLSI broth microdilution method; format: functional; details: isolate 212648, 18 h
[2] = Elimination half life in mouse liver microsomes at 0.1 uM pre-incubated with compound followed by NADPH addition and measured after 60 mins by LC-MS/MS analysis; format: ADME, microsome; details: read-out: beta t1/2
[3] = Intrinsic clearance in human liver microsomes assessed per g protein at 0.1 uM pre-incubated with compound followed by NADPH addition and measured after 60 mins by LC-MS/MS analysis; format: ADME, microsome; details: 1 h
Outline: (§1)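 Liver microsomes, 0.33 mg/mL microsomal protein, with an NADP+-regenerating system. Test article at 0.1 µM, incubated at 37°C. Samples were taken at 0, 7, 17, 30 and 60 min, and parent compound was measured by MS. Half-life, intrinsic clearance (ml/min/g protein) and MF (%) are derived from parent loss.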

[4] = Intrinsic clearance in mouse liver microsomes assessed per g protein at 0.1 uM pre-incubated with compound followed by NADPH addition and measured after 60 mins by LC-MS/MS analysis; format: ADME, microsome; details: 1 h; outline: as §1
Escherichia coli [5] = test: Antibacterial activity against Escherichia coli isolate 210737 after 18 hrs by CLSI broth microdilution method; format: functional; details: isolate 210737, 18 h
Escherichia coli [6] = test: Antibacterial activity against extended-spectrum beta-lactamase producing Escherichia coli isolate 208687 after 18 hrs by CLSI broth microdilution method; format: functional; details: isolate 208687, 18 h
Escherichia coli [7] = test: Antibacterial activity against Escherichia coli isolate 210737 after 18 hrs in presence of BPL by CLSI broth microdilution method; format: functional; details: isolate 210737, 18 h
Outline: (§2)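 CLSI broth microdilution against clinical isolates (ESBL E. coli, KPC-2 MDR K. pneumoniae, IMP-4 MDR P. aeruginosa; five per species). Iron limitation: Mueller-Hinton broth supplemented with 16 mg/liter 2,2'-bipyridyl to complex iron and induce iron uptake systems. Read-out: MIC.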

Escherichia coli [8] = test: Selectivity index, ratio of MIC for against Escherichia coli isolate 210737 to MIC for Escherichia coli isolate 210737 in presence of BPL; format: functional
Escherichia coli [9] = test: Antibacterial activity against extended-spectrum beta-lactamase producing Escherichia coli isolate 212648 after 18 hrs in presence of BPL by CLSI broth microdilution method; format: functional; details: isolate 212648, 18 h; outline: as §2
Escherichia coli [10] = test: Selectivity index, ratio of MIC for against extended-spectrum beta-lactamase producing Escherichia coli isolate 212648 to MIC for extended-spectrum beta-lactamase producing Escherichia coli isolate 212648 in presence of BPL; format: functional
Escherichia coli [11] = test: Antibacterial activity against extended-spectrum beta-lactamase producing Escherichia coli isolate 209285 after 18 hrs by CLSI broth microdilution method; format: functional; details: isolate 209285, 18 h
Escherichia coli [12] = test: Selectivity index, ratio of MIC for against extended-spectrum beta-lactamase producing Escherichia coli isolate 209285 to MIC for extended-spectrum beta-lactamase producing Escherichia coli isolate 209285 in presence of BPL; format: functional
Escherichia coli [13] = test: Antibacterial activity against extended-spectrum beta-lactamase producing Escherichia coli isolate 106342 after 18 hrs by CLSI broth microdilution method; format: functional; details: isolate 106342, 18 h
Escherichia coli [14] = test: Selectivity index, ratio of MIC for against extended-spectrum beta-lactamase producing Escherichia coli isolate 106342 to MIC for extended-spectrum beta-lactamase producing Escherichia coli isolate 106342 in presence of BPL; format: functional
Klebsiella pneumoniae [15] = test: Antibacterial activity against KPC-2 producing Klebsiella pneumoniae isolate 212423 after 18 hrs in presence of BPL by CLSI broth microdilution method; format: functional; details: isolate 212423, 18 h; outline: as §2
Klebsiella pneumoniae [16] = test: Antibacterial activity against KPC-2 producing Klebsiella pneumoniae isolate 209632 after 18 hrs by CLSI broth microdilution method; format: functional; details: isolate 209632, 18 h
Klebsiella pneumoniae [17] = test: Antibacterial activity against KPC-2 producing Klebsiella pneumoniae isolate 209735 after 18 hrs by CLSI broth microdilution method; format: functional; details: isolate 209735, 18 h
Klebsiella pneumoniae [18] = test: Antibacterial activity against KPC-2 producing Klebsiella pneumoniae isolate 209735 after 18 hrs in presence of BPL by CLSI broth microdilution method; format: functional; details: isolate 209735, 18 h; outline: as §2
Klebsiella pneumoniae [19] = test: Selectivity index, ratio of MIC for against KPC-2 producing Klebsiella pneumoniae isolate 209735 to MIC for against KPC-2 producing Klebsiella pneumoniae isolate 209735 in presence of BPL; format: functional
Klebsiella pneumoniae [20] = test: Antibacterial activity against KPC-2 producing Klebsiella pneumoniae isolate 212232 after 18 hrs by CLSI broth microdilution method; format: functional; details: isolate 212232, 18 h
Klebsiella pneumoniae [21] = test: Antibacterial activity against KPC-2 producing Klebsiella pneumoniae isolate 212232 after 18 hrs in presence of BPL by CLSI broth microdilution method; format: functional; details: isolate 212232, 18 h; outline: as §2
Klebsiella pneumoniae [22] = test: Selectivity index, ratio of MIC for against KPC-2 producing Klebsiella pneumoniae isolate 212232 to MIC for against KPC-2 producing Klebsiella pneumoniae isolate 212232 in presence of BPL; format: functional
Klebsiella pneumoniae [23] = test: Antibacterial activity against KPC-2 producing Klebsiella pneumoniae isolate 212229 after 18 hrs in presence of BPL by CLSI broth microdilution method; format: functional; details: isolate 212229, 18 h; outline: as §2
Klebsiella pneumoniae [24] = test: Selectivity index, ratio of MIC for against KPC-2 producing Klebsiella pneumoniae isolate 212229 to MIC for against KPC-2 producing Klebsiella pneumoniae isolate 212229 in presence of BPL; format: functional
Pseudomonas aeruginosa [25] = test: Antibacterial activity against IMP-4 producing Pseudomonas aeruginosa isolate 212886 after 18 hrs in presence of BPL by CLSI broth microdilution method; format: functional; details: isolate 212886, 18 h; outline: as §2
Pseudomonas aeruginosa [26] = test: Antibacterial activity against IMP-4 producing Pseudomonas aeruginosa isolate 209471 after 18 hrs in presence of BPL by CLSI broth microdilution method; format: functional; details: isolate 209471, 18 h; outline: as §2
Pseudomonas aeruginosa [27] = test: Selectivity index, ratio of MIC for against IMP-4 producing Pseudomonas aeruginosa isolate 209471 to MIC for against IMP-4 producing Pseudomonas aeruginosa isolate 209471 in presence of BPL; format: functional
Pseudomonas aeruginosa [28] = test: Antibacterial activity against IMP-4 producing Pseudomonas aeruginosa isolate 208247 after 18 hrs in presence of BPL by CLSI broth microdilution method; format: functional; details: isolate 208247, 18 h; outline: as §2
Pseudomonas aeruginosa [29] = test: Selectivity index, ratio of MIC for against IMP-4 producing Pseudomonas aeruginosa isolate 208247 to MIC for against IMP-4 producing Pseudomonas aeruginosa isolate 208247 in presence of BPL; format: functional
Pseudomonas aeruginosa [30] = test: Antibacterial activity against IMP-4 producing Pseudomonas aeruginosa isolate 209321 after 18 hrs by CLSI broth microdilution method; format: functional; details: isolate 209321, 18 h
Pseudomonas aeruginosa [31] = test: Selectivity index, ratio of MIC for against IMP-4 producing Pseudomonas aeruginosa isolate 209321 to MIC for against IMP-4 producing Pseudomonas aeruginosa isolate 209321 in presence of BPL; format: functional
Pseudomonas aeruginosa [32] = test: Antibacterial activity against IMP-4 producing Pseudomonas aeruginosa isolate 207272 after 18 hrs in presence of BPL by CLSI broth microdilution method; format: functional; details: isolate 207272, 18 h; outline: as §2
Pseudomonas aeruginosa [33] = test: Selectivity index, ratio of MIC for against IMP-4 producing Pseudomonas aeruginosa isolate 207272 to MIC for against IMP-4 producing Pseudomonas aeruginosa isolate 207272 in presence of BPL; format: functional

SMILES | MIC (Escherichia coli [1]) [µg/mL] | half-life at 0.1 µM [2] [h] | CLint [3] [mL/min/g] | CLint [4] [mL/min/g] | MIC (Escherichia coli [5]) [µg/mL] | MIC (Escherichia coli [6]) [µg/mL] | MIC (Escherichia coli [7]) [µg/mL] | Selectivity Index (Escherichia coli [8]) | MIC (Escherichia coli [9]) [µg/mL] | Selectivity Index (Escherichia coli [10]) | MIC (Escherichia coli [11]) [µg/mL] | Selectivity Index (Escherichia coli [12]) | MIC (Escherichia coli [13]) [µg/mL] | Selectivity Index (Escherichia coli [14]) | MIC (Klebsiella pneumoniae [15]) [µg/mL] | MIC (Klebsiella pneumoniae [16]) [µg/mL] | MIC (Klebsiella pneumoniae [17]) [µg/mL] | MIC (Klebsiella pneumoniae [18]) [µg/mL] | Selectivity Index (Klebsiella pneumoniae [19]) | MIC (Klebsiella pneumoniae [20]) [µg/mL] | also measured
CC(C)C(O/N=C(\C(=O)N[C@@H]1C(=O)N(S(=O)(=O)O)[C@@H]1CCl)c1csc(N)n1)c1cc(=O)c(O)cn1O (some centres not stated) | 1 (≈ 1.77 µM) | 1.2 | 11.1 | 29 | 1 (≈ 1.77 µM) | 0.5 (≈ 0.885 µM) | 0.25 | 4 | 0.25 | 4 | 0.5 (≈ 0.885 µM) | 1 | 1 (≈ 1.77 µM) | 4 | 0.5 | 4 (≈ 7.08 µM) | 32 (≈ 56.6 µM) | 8 | 4 | 2 (≈ 3.54 µM) | MIC (Klebsiella pneumoniae [21]): 0.5 µg/mL; Selectivity Index (Klebsiella pneumoniae [22]): 4; MIC (Klebsiella pneumoniae [23]): 0.25 µg/mL; Selectivity Index (Klebsiella pneumoniae [24]): 2; MIC (Pseudomonas aeruginosa [25]): 8 µg/mL; MIC (Pseudomonas aeruginosa [26]): 4 µg/mL; Selectivity Index (Pseudomonas aeruginosa [27]): 2; MIC (Pseudomonas aeruginosa [28]): 8 µg/mL; Selectivity Index (Pseudomonas aeruginosa [29]): 1; MIC (Pseudomonas aeruginosa [30]): 8 µg/mL (≈ 14.2 µM); Selectivity Index (Pseudomonas aeruginosa [31]): 1; MIC (Pseudomonas aeruginosa [32]): 4 µg/mL; Selectivity Index (Pseudomonas aeruginosa [33]): 2
CC(C)C(O/N=C(\C(=O)N[C@@H]1C(=O)N(S(=O)(=O)O)[C@@H]1Cn1cc(COCc2cc(=O)c(O)cn2O)nn1)c1csc(N)n1)c1cc(=O)c(O)cn1O (some centres not stated) | 16 (≈ 20.9 µM) | 1.29 | 26.2 | 27.1 | 16 (≈ 20.9 µM) | 16 (≈ 20.9 µM) | 8 | 2 | 8 | 2 | 16 (≈ 20.9 µM) | 2 | 16 (≈ 20.9 µM) | 2 | 0.25 | 2 (≈ 2.61 µM) | 2 (≈ 2.61 µM) | 0.25 | 8 | 2 (≈ 2.61 µM) | MIC (Klebsiella pneumoniae [21]): 0.25 µg/mL; Selectivity Index (Klebsiella pneumoniae [22]): 8; MIC (Klebsiella pneumoniae [23]): 0.25 µg/mL; Selectivity Index (Klebsiella pneumoniae [24]): 8; MIC (Pseudomonas aeruginosa [25]): 1 µg/mL; MIC (Pseudomonas aeruginosa [26]): 2 µg/mL; Selectivity Index (Pseudomonas aeruginosa [27]): 4; MIC (Pseudomonas aeruginosa [28]): 4 µg/mL; Selectivity Index (Pseudomonas aeruginosa [29]): 1; MIC (Pseudomonas aeruginosa [30]): 8 µg/mL (≈ 10.4 µM); Selectivity Index (Pseudomonas aeruginosa [31]): 2; MIC (Pseudomonas aeruginosa [32]): 2 µg/mL; Selectivity Index (Pseudomonas aeruginosa [33]): 8
CC(C)C(O/N=C(\C(=O)N[C@@H]1C(=O)N(S(=O)(=O)O)[C@@H]1COC(N)=O)c1csc(N)n1)c1cc(=O)c(O)cn1O (some centres not stated) | 1 (≈ 1.7 µM) | 10.3 | 11.9 | 3.41 | 0.25 (≈ 0.424 µM) | 0.5 (≈ 0.848 µM) | 0.25 | 1 | 0.25 | 4 | 0.5 (≈ 0.848 µM) | 4 | 0.5 (≈ 0.848 µM) | 2 | 0.5 | 8 (≈ 13.6 µM) | 32 (≈ 54.3 µM) | 8 | 4 | 1 (≈ 1.7 µM) | MIC (Klebsiella pneumoniae [21]): 0.25 µg/mL; Selectivity Index (Klebsiella pneumoniae [22]): 4; MIC (Klebsiella pneumoniae [23]): 0.25 µg/mL; Selectivity Index (Klebsiella pneumoniae [24]): 4; MIC (Pseudomonas aeruginosa [25]): 4 µg/mL; MIC (Pseudomonas aeruginosa [26]): 8 µg/mL; Selectivity Index (Pseudomonas aeruginosa [27]): 1; MIC (Pseudomonas aeruginosa [28]): 4 µg/mL; Selectivity Index (Pseudomonas aeruginosa [29]): 1; MIC (Pseudomonas aeruginosa [30]): 8 µg/mL (≈ 13.6 µM); Selectivity Index (Pseudomonas aeruginosa [31]): 2; MIC (Pseudomonas aeruginosa [32]): 4 µg/mL; Selectivity Index (Pseudomonas aeruginosa [33]): 2
CC(C)C(O/N=C(\C(=O)N[C@@H]1C(=O)N(S(=O)(=O)O)C12CCCC2)c1csc(N)n1)c1cc(=O)c(O)cn1O (some centres not stated) | 1 (≈ 1.75 µM) | 6.25 | 7.76 | 5.59 | 0.5 (≈ 0.876 µM) | 0.5 (≈ 0.876 µM) | 0.06 | 8 | 0.5 | 2 | 0.5 (≈ 0.876 µM) | 1 | 0.5 (≈ 0.876 µM) | 2 | 0.5 | 2 (≈ 3.51 µM) | 2 (≈ 3.51 µM) | 0.25 | 8 | 1 (≈ 1.75 µM) | MIC (Klebsiella pneumoniae [21]): 0.06 µg/mL; Selectivity Index (Klebsiella pneumoniae [22]): 16; MIC (Klebsiella pneumoniae [23]): 0.125 µg/mL; Selectivity Index (Klebsiella pneumoniae [24]): 8; MIC (Pseudomonas aeruginosa [25]): 8 µg/mL; MIC (Pseudomonas aeruginosa [26]): 16 µg/mL; Selectivity Index (Pseudomonas aeruginosa [27]): 1; MIC (Pseudomonas aeruginosa [28]): 8 µg/mL; Selectivity Index (Pseudomonas aeruginosa [29]): 2; MIC (Pseudomonas aeruginosa [30]): 8 µg/mL (≈ 14 µM); Selectivity Index (Pseudomonas aeruginosa [31]): 1; MIC (Pseudomonas aeruginosa [32]): 8 µg/mL; Selectivity Index (Pseudomonas aeruginosa [33]): 2
